# Only some compounds are listed: those with a hit (about 2.1% of all), similar ones and a draw of the others.
# NOD2 RIPK2 PPI: NOD2-RIPK2 protein interaction inhibition; inhibition, % at 4.98 µM; AID 624267; 0.38% of 360,000 active; O43353; CHO BLA complementation NOD2-RIPK2, CCF4 ratio; in the data active means inhibition above about 21%;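 further: 0% = vehicle only and 100% = reference blocker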
# beta cell repl: MIN6 beta-cell proliferation induction. MIN6 cells proliferation, ATPlite luminescence, 48 h; cells starved in 0.2% serum; 100% = growth in 10% serum. proliferation, % at 10 µM. 0.29% of 330,000 active. AID 2380;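 active means compounds whose signal lies at least 3.5 SD above the mean of all wells on their plate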;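 further: 0% = DMSO-treated cells in low-serum medium and 100% = 10% serum control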
# MC4R barr agon: activates human MC4R beta-arrestin recruitment | P32245 | U2OS MC4R beta-arrestin complementation, luminescence; percent of melanotan II response, DMSO zero | activation, % at 8.9 µM | 0.98% of 360,000 active;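 active means activation above a per-plate cutoff, the mean activation of sample wells on that plate plus 3 SD, cut at about 8% in these data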
# MC4R antagonist: human MC4R antagonism in cAMP assay. P32245. MC4R-expressing cells, MTII-stimulated cAMP, LANCE TR-FRET. inhibition, % at 6.5 µM. 0.48% of 360,000 active. AID 540295;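 active means inhibition above its plate's cutoff, the mean of tested wells on that plate plus 3 SD, cut at about 29% in these data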;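 further: 0% = Melanotan II alone and 100% = Melanotan II plus saturating MCL0020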
#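 system = U2OS cells with stable human MC4R expression | also added = Melanotan II challenge after compound preincubation | dosing = one concentration, 6.5 µM nominal | incubation = compound 30 min, challenge 1 h, detection 1 h | measured by = TR-FRET with Eu-cAMP and labeled anti-cAMP, 671 nm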
# TLR9-MyD88 block: TLR9-MyD88 interaction inhibition; CHO BLA complementation TLR9-MyD88, CCF4 FRET ratio; inhibition, % at 4.98 µM; 0.21% of 340,000 active; AID 504734;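 active means inhibition above the mean over all tested compounds plus 3 SD, cut at about 21% in these data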;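 further: 0% = DMSO only wells and 100% = clavulanate BLA inhibitor control wells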
# TLR4-MyD88 BLA: blocks binding of human TLR4 to MyD88. HeLa CL3-4 TLR4/MyD88 BLA complementation, FRET ratio. 0.18% of 200,000 active. O00206+Q99836. inhibition, % at 8.4 µM; in the data active means inhibition above about 25%;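 further: 0% = vehicle and 100% = reference inhibitor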
# Target sequence (O00206 whole entry, looked up): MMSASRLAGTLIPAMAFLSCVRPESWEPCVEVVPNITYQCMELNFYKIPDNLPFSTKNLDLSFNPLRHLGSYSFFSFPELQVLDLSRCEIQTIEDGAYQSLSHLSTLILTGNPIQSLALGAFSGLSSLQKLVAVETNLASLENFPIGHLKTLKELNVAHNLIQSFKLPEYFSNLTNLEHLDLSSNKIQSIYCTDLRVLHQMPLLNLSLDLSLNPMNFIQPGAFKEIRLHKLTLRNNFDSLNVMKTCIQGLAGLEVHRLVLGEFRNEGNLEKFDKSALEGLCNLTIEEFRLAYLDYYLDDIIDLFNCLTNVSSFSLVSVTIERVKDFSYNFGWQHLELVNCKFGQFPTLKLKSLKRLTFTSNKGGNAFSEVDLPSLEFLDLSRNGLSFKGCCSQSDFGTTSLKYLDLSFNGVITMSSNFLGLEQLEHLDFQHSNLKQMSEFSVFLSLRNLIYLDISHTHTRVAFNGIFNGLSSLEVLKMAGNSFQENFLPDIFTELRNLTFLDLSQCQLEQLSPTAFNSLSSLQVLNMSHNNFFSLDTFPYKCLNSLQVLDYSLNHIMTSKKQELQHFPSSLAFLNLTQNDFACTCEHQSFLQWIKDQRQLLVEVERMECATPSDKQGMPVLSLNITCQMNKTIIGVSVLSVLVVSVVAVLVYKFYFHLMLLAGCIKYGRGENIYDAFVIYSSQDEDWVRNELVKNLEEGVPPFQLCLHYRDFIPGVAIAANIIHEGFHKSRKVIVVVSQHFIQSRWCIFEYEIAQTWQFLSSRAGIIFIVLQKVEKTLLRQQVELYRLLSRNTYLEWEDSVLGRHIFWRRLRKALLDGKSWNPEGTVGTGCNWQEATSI
# Target sequence (Q99836 whole entry, looked up): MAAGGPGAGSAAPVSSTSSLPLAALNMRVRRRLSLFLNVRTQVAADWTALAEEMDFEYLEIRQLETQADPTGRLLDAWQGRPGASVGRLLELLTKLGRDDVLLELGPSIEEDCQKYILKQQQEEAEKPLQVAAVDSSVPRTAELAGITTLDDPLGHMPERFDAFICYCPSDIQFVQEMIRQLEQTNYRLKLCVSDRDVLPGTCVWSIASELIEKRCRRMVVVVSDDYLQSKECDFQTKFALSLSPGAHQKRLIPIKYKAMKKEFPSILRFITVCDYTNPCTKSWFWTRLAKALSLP
# TLR9-MyD88 cf: confirmation of human TLR9-MyD88 binding inhibitors; shares compounds with TLR9-MyD88 block; CHO TLR9/MyD88 BLA complementation, CCF4 FRET ratio; inhibition, % at 4.98 µM; 51% of 680 active;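 active means mean inhibition across three repeats above about 21% taken from the earlier screen, limit read from the data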;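 further: blue over green emission ratio reports constitutive TLR9 MyD88 association via BLA complementation; 0% = DMSO vehicle wells and 100% = clavulanate BLA inhibitor wells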
# BLA counter-1: beta-lactamase reporter inhibition, counter-screen artifact | AID 540251 | 7% of 680 active | CHO-BLA cells, CCF4 FRET ratio, BLA reporter | inhibition, % at 4.98 µM | shares compounds with TLR9-MyD88 block;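 active means mean inhibition above a 50% cutoff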;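 further: counterscreen of TLR9-MyD88 hits on CMV-driven BLA in CHO-K1 cells; 0% = DMSO alone and 100% = clavulanate blocking BLA; higher means less blue over green ratio so more BLA blockade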
# TLR9 CHO tox: CHO cell toxicity counter-screen for TLR9-MyD88 inhibitors; shares compounds with TLR9-MyD88 block; TLR9-MyD88 CHO cells cytotoxicity, luminescence; 39% of 680 active; inhibition, % at 4.98 µM; in the data active means inhibition above about 11%
# cAMP nonselect: U2OS forskolin cAMP inhibition counter-screen | shares compounds with MC4R antagonist | parental U2OS, LANCE TR-FRET | 26% of 1,600 active | inhibition, % at 6.5 µM;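 active means mean inhibition over triplicates above the low-control well mean plus 3 SD, set per campaign, cut at about 13% in these data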;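 further: signal is single emission at 671 nm which falls as cellular cAMP rises; 0% = forskolin-stimulated wells and 100% = buffer without forskolin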
# MC4R antag conf: human MC4R cAMP antagonism confirmation. shares compounds with MC4R antagonist. MC4R-expressing cells, MTII-stimulated cAMP, TR-FRET. inhibition, % at 6.5 µM. 27% of 1,600 active; in the data active means inhibition above about 29%;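 further: 0% = agonist stimulated wells alone and 100% = agonist stimulated wells plus saturating reference antagonist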
# NOD2-RIPK2 conf: NOD2-RIPK2 interaction inhibition confirmed; inhibition, % at 4.98 µM; 70% of 1,200 active; shares compounds with NOD2 RIPK2 PPI; CHO cells, NOD2-RIPK2 BLA complementation, CCF4 FRET;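 active means mean inhibition across replicates above a set limit taken from the earlier primary screen, cut at about 21% in these data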;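 further: 0% = DMSO-only wells and the high end = clavulanate BLA-blocked wells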
# BLA counter-2: NOD2-RIPK2 counterscreen BLA reporter activity; shares compounds with NOD2 RIPK2 PPI; CHO BLA reporter, CCF4 FRET ratio; inhibition, % at 4.98 µM; 57% of 1,200 active; AID 624371;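 active means mean inhibition above the low-control mean inhibition plus three low-control SD, cut at about 11% in these data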;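 further: 0% = DMSO only wells and 100% = clavulanate high control wells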
# An asterisk follows results filed as active; . = no result shown.
SMILES,NOD2 RIPK2 PPI,beta cell repl,MC4R barr agon,MC4R antagonist,TLR9-MyD88 block,TLR4-MyD88 BLA,cAMP nonselect,MC4R antag conf,others
CC1C(=O)CC2(C(C)C)CC12 (stereo not given),-10,.,-1,2,.,.,.,.,
CSCCC(c1nnnn1C(C)(C)C)N1CCC2(CC1)C(=O)NCN2c1ccccc1 (stereo not given),14,.,.,.,.,.,.,.,
O=C1NC(=O)C(=Cc2ccc(SC3CCCCC3)o2)C(=O)N1,-9,3,0,38*,14,10,11,26,
Cc1cc(Br)cn2c(CC(=O)N3CCCCC3)c(-c3ccc(F)cc3)nc12,-4,.,.,.,.,.,.,.,
C=CCn1c(O)c(C(CC)=Nc2cccc(C(=O)O)c2)c(=O)[nH]c1=O,-9,-4,2,31*,9,.,1,6,
COC(=O)[C@@H]1N=C(c2ccc(OC)cc2)O[C@]12C(=O)N(C)c1cccc(Cl)c12,-4,.,.,.,.,.,.,.,
Nc1ccc2ccc3cccc[n+]3c2c1,23*,-1,0,-6,26*,.,.,.,TLR9-MyD88 cf=9;BLA counter-1=11;TLR9 CHO tox=-2;NOD2-RIPK2 conf=31*;BLA counter-2=36*
Cc1ccc(N2C(=O)NC(=O)/C(=C/c3ccoc3)C2=O)cc1,-9,.,-2,33*,-6,.,3,-2,
COc1cccc(C(=O)C2CCCN(Cc3cccc4c3OCO4)C2)c1 (stereo not given),-7,-1,-2,29*,-1,10,4,11,
C#C[C@]1(O)CCC2C3C(=O)C=C4C(Cl)=CCC[C@]4(C)C3CC[C@@]21C (stereo not given in full),-1,.,-2,-8,1,.,.,.,
CC/C(=N\Nc1ccccc1)c1c(O)n(-c2ccc(OC)cc2)c(=O)[nH]c1=O,-7,0,4,33*,1,.,0,-6,
O=C1CN=C(c2ccccc2)c2ccccc2N1,5,-1,-2,0,12,.,.,.,
CCOC(=O)CC(SP1(=S)OCC2(CC=CCC2)CO1)C(=O)OCC (stereo not given),5,.,-2,5,-7,.,.,.,
COc1ccc(CN2Cc3cnnn3-c3ccccc3C2C#N)cc1 (stereo not given),45*,.,0,32*,-8,.,5,27,NOD2-RIPK2 conf=13;BLA counter-2=-6
Cc1c(/C=C2/CC3C4CC=C5CC(O)CCC5(C)C4CCC3(C)C2=O)cnn1C (stereo not given),.,.,.,.,.,2,.,.,
CC1=C(O)C(=O)C=C2C1=CC=C1C2(C)CCC2(C)C3CC(C)(C(=O)O)CCC3(C)CCC12C (stereo not given),81*,.,-2,32*,29*,.,-5,17,TLR9-MyD88 cf=50*;BLA counter-1=8;TLR9 CHO tox=98*;NOD2-RIPK2 conf=81*;BLA counter-2=8
COc1ccc2oc3c(c2c1)NC(=O)CN=C3c1ccccc1,2,-1,1,31*,-3,-6,4,-8,
Cc1cc(N(CCCl)CCCl)ccc1C=Cc1ccncn1,40*,.,-2,-6,32*,.,.,.,TLR9-MyD88 cf=9;BLA counter-1=12;TLR9 CHO tox=3;NOD2-RIPK2 conf=26*;BLA counter-2=31*

# Source: PubChem
